Test system: HEK-293T
Assay: Multiplex assay against HEK293T;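 on Population Tubulin-Different-Phenotype (%): share of the cells with healthy nuclei that show this phenotype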
Format: toxicity, cell-based
Conditions: human
In short: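 Live cells were stained at seeding with Hoechst33342, BioTracker Green Microtubule Cytoskeleton Dye, MitoTracker Red and Annexin V Alexa Fluor 680. Following compound addition, they were imaged on a CQ1 microscope at 37°C and 5% CO2 and gated by CellPathfinder machine learning into Hoechst high-intensity objects or normal cells, with normal cells split into healthy, pyknosed or fragmented nuclei and pyknosed cells into mitotic or apoptotic. Tubulin, mitochondrial-mass and membrane-permeability phenotypes are per cents of healthy-nucleus cells.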

[1] = 12 h, 1 µM, compound concentration 1 uM, replicate 1
[2] = 12 h, 1 µM, compound concentration 1 uM, replicate 2
[3] = 12 h, 10 µM, compound concentration 10 uM, replicate 1
[4] = 12 h, 10 µM, compound concentration 10 uM, replicate 2
[5] = 24 h, 1 µM, compound concentration 1 uM, replicate 1
[6] = 24 h, 1 µM, compound concentration 1 uM, replicate 2
[7] = 24 h, 10 µM, compound concentration 10 uM, replicate 1
[8] = 24 h, 10 µM, compound concentration 10 uM, replicate 2

Question: With `C=CC(=O)Nc1ccc2[nH]c(=O)n(C3CCN(Cc4ccc(-c5nc6cc[nH]c(=O)c6cc5-c5ccccc5)cc4)CC3)c2c1` [Borussertib] as the compound, how does the “Population Apoptotic (%)” value [1] read?
Answer: 18%

Question: And the “Population Fragmented Nuclei (%)” value [1]?
Answer: 16%

Question: And the “Population Healthy Nuclei (%)” value [1]?
Answer: 66%

Question: And the “Population Hoechst High Intensity Objects (%)” value [1]?
Answer: 13%

Question: What about the “Population Membrane Permeable-Phenotype (%)” value [1] of the same compound?
Answer: 5%

Question: What about the “Population Mitochondria Different-Phenotype (%)” value [1] of the same compound?
Answer: 5%

Question: What about the “Population Mitotic Cells (%)” value [1] of the same compound?
Answer: 81%

Question: What about the “Population Normal (%)” value [1] of the same compound?
Answer: 86%

Question: And the “Population Pyknosed Nuclei (%)” value [1]?
Answer: 17%

Question: What about the “Population Tubulin-Different-Phenotype (%)” value [1] of the same compound?
Answer: 5%

Question: What about the “Total Cell Count” value [1] of the same compound?
Answer: 656

Question: And the “Population Apoptotic (%)” value [2]?
Answer: 14%

Question: And the “Population Fragmented Nuclei (%)” value [2]?
Answer: 7%

Question: What about the “Population Healthy Nuclei (%)” value [2] of the same compound?
Answer: 86%

Question: What about the “Population Hoechst High Intensity Objects (%)” value [2] of the same compound?
Answer: 3%

Question: And the “Population Membrane Permeable-Phenotype (%)” value [2]?
Answer: 3%

Question: And the “Population Mitochondria Different-Phenotype (%)” value [2]?
Answer: 12%

Question: What about the “Population Mitotic Cells (%)” value [2] of the same compound?
Answer: 85%

Question: What about the “Population Normal (%)” value [2] of the same compound?
Answer: 96%

Question: And the “Population Pyknosed Nuclei (%)” value [2]?
Answer: 5%

Question: And the “Population Tubulin-Different-Phenotype (%)” value [2]?
Answer: 12%

Question: What about the “Total Cell Count” value [2] of the same compound?
Answer: 1375

Question: What about the “Population Apoptotic (%)” value [3] of the same compound?
Answer: 24%

Question: And the “Population Fragmented Nuclei (%)” value [3]?
Answer: 17%

Question: What about the “Population Healthy Nuclei (%)” value [3] of the same compound?
Answer: 48%

Question: What about the “Population Hoechst High Intensity Objects (%)” value [3] of the same compound?
Answer: 13%

Question: And the “Population Membrane Permeable-Phenotype (%)” value [3]?
Answer: 9%

Question: What about the “Population Mitochondria Different-Phenotype (%)” value [3] of the same compound?
Answer: 25%

Question: And the “Population Mitotic Cells (%)” value [3]?
Answer: 75%

Question: What about the “Population Normal (%)” value [3] of the same compound?
Answer: 86%

Question: And the “Population Pyknosed Nuclei (%)” value [3]?
Answer: 33%

Question: And the “Population Tubulin-Different-Phenotype (%)” value [3]?
Answer: 44%

Question: What about the “Total Cell Count” value [3] of the same compound?
Answer: 585

Question: What about the “Population Apoptotic (%)” value [4] of the same compound?
Answer: 17%

Question: What about the “Population Fragmented Nuclei (%)” value [4] of the same compound?
Answer: 4%

Question: What about the “Population Healthy Nuclei (%)” value [4] of the same compound?
Answer: 84%

Question: What about the “Population Hoechst High Intensity Objects (%)” value [4] of the same compound?
Answer: 4%

Question: And the “Population Membrane Permeable-Phenotype (%)” value [4]?
Answer: 12%

Question: And the “Population Mitochondria Different-Phenotype (%)” value [4]?
Answer: 43%

Question: And the “Population Mitotic Cells (%)” value [4]?
Answer: 82%

Question: And the “Population Normal (%)” value [4]?
Answer: 95%

Question: What about the “Population Pyknosed Nuclei (%)” value [4] of the same compound?
Answer: 11%

Question: What about the “Population Tubulin-Different-Phenotype (%)” value [4] of the same compound?
Answer: 82%

Question: And the “Total Cell Count” value [4]?
Answer: 1080

Question: What about the “Population Apoptotic (%)” value [5] of the same compound?
Answer: 15%

Question: And the “Population Fragmented Nuclei (%)” value [5]?
Answer: 14%

Question: What about the “Population Healthy Nuclei (%)” value [5] of the same compound?
Answer: 75%

Question: And the “Population Hoechst High Intensity Objects (%)” value [5]?
Answer: 11%

Question: What about the “Population Membrane Permeable-Phenotype (%)” value [5] of the same compound?
Answer: 8%

Question: What about the “Population Mitochondria Different-Phenotype (%)” value [5] of the same compound?
Answer: 3%

Question: What about the “Population Mitotic Cells (%)” value [5] of the same compound?
Answer: 84%

Question: And the “Population Normal (%)” value [5]?
Answer: 88%

Question: And the “Population Pyknosed Nuclei (%)” value [5]?
Answer: 9%

Question: What about the “Population Tubulin-Different-Phenotype (%)” value [5] of the same compound?
Answer: 10%

Question: What about the “Total Cell Count” value [5] of the same compound?
Answer: 716

Question: And the “Population Apoptotic (%)” value [6]?
Answer: 11%

Question: And the “Population Fragmented Nuclei (%)” value [6]?
Answer: 19%

Question: What about the “Population Healthy Nuclei (%)” value [6] of the same compound?
Answer: 77%

Question: And the “Population Hoechst High Intensity Objects (%)” value [6]?
Answer: 4%

Question: What about the “Population Membrane Permeable-Phenotype (%)” value [6] of the same compound?
Answer: 9%

Question: And the “Population Mitochondria Different-Phenotype (%)” value [6]?
Answer: 4%

Question: And the “Population Mitotic Cells (%)” value [6]?
Answer: 88%

Question: And the “Population Normal (%)” value [6]?
Answer: 95%

Question: And the “Population Pyknosed Nuclei (%)” value [6]?
Answer: 3%

Question: And the “Population Tubulin-Different-Phenotype (%)” value [6]?
Answer: 19%

Question: What about the “Total Cell Count” value [6] of the same compound?
Answer: 2108

Question: And the “Population Apoptotic (%)” value [7]?
Answer: 34%

Question: What about the “Population Fragmented Nuclei (%)” value [7] of the same compound?
Answer: 15%

Question: What about the “Population Healthy Nuclei (%)” value [7] of the same compound?
Answer: 60%

Question: What about the “Population Hoechst High Intensity Objects (%)” value [7] of the same compound?
Answer: 16%

Question: And the “Population Membrane Permeable-Phenotype (%)” value [7]?
Answer: 8%

Question: What about the “Population Mitochondria Different-Phenotype (%)” value [7] of the same compound?
Answer: 33%

Question: What about the “Population Mitotic Cells (%)” value [7] of the same compound?
Answer: 65%

Question: And the “Population Normal (%)” value [7]?
Answer: 83%

Question: What about the “Population Pyknosed Nuclei (%)” value [7] of the same compound?
Answer: 23%

Question: What about the “Population Tubulin-Different-Phenotype (%)” value [7] of the same compound?
Answer: 68%

Question: What about the “Total Cell Count” value [7] of the same compound?
Answer: 518

Question: What about the “Population Apoptotic (%)” value [8] of the same compound?
Answer: 16%

Question: And the “Population Fragmented Nuclei (%)” value [8]?
Answer: 8%

Question: What about the “Population Healthy Nuclei (%)” value [8] of the same compound?
Answer: 83%

Question: What about the “Population Hoechst High Intensity Objects (%)” value [8] of the same compound?
Answer: 9%

Question: And the “Population Membrane Permeable-Phenotype (%)” value [8]?
Answer: 9%

Question: What about the “Population Mitochondria Different-Phenotype (%)” value [8] of the same compound?
Answer: 43%

Question: What about the “Population Mitotic Cells (%)” value [8] of the same compound?
Answer: 83%

Question: And the “Population Normal (%)” value [8]?
Answer: 90%

Question: And the “Population Pyknosed Nuclei (%)” value [8]?
Answer: 8%

Question: What about the “Population Tubulin-Different-Phenotype (%)” value [8] of the same compound?
Answer: 90%

Question: And the “Total Cell Count” value [8]?
Answer: 1115

Source: ChEMBL document CHEMBL4689842, “EUbOPEN Chemogenomics Library wave 1” (2021)
